Bioassay records: PubChem BioAssay, several laboratories
MDM2 E3 inh: MDM2-luciferase reporter signal enhancers, primary screen, MDM2 E3 ligase inhibitor project, cell-based, luminescence, 1536-well. E3 ubiquitin-protein ligase Mdm2 (Homo sapiens), Q00987. cell-based MDM2 ubiquitination luciferase reporter, 2 h; 0 = plate control, 100 = twice control, blank-subtracted. signal enhancement, % at 5 µM. actives 0.11% (n = 210,000). AID 1230, 2008;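 active means signal enhancement of 30% or more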;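 further: luminescence tracks abundance of the self-degrading MDM2-luciferase fusion protein; higher signal means inhibition of MDM2 E3 ligase activity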
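system = mammalian cells stably expressing self-ubiquitinating, self-degrading MDM2 E3–luciferase fusion | quantity = 2000 cells per well seeded | incubation = 4 h cell settling then 2 h compound exposure, 37 °C | signal = SteadyLite luminescence, 15 min reagent step | benchmarks = plate control and blank wells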
DTT redox prof: compounds producing H2O2 with reducing agent – biochemical, NIH compound library profiling, artefact control for MLSCN library redox annotation, primary screen. actives 0.03% (n = 200,000). DTT-dependent redox cycling H2O2, phenol red/HRP absorbance; 100% = 100 µM peroxide control, 0% = buffer. AID 878, 2007. activation, % at 10 µM;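 active means activation of at least 50% relative to the plate's high and low controls in the primary single-dose screen; inactive means activation below 50%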;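 further: compound incubated with DTT at 0.8 mM final as the reducing agent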
PKD1 kinase inh: inhibitors of human PKD1 kinase, biochemical, fluorescence polarization. actives 0.056% (n = 200,000). inhibition, % (test concentration not listed). PKD1 kinase fluorescence polarization assay. Serine/threonine-protein kinase D1 (Homo sapiens), Q15139; in the data active means inhibition above about 50%
ROMK mod: ROMK potassium channel modulators, primary screen, cell-based, thallium flux, MLSMR library | ATP-sensitive inward rectifier potassium channel 1 (Homo sapiens), P48048 | Tet-inducible ROMK, thallium flux fluorescence; actives lie on both sides | B-score at 10 µM | actives 2% (n = 130,000) | AID 1918, 2009;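 active means signal ratio slope over the read window, or its plate-corrected B-score, at least 3 SD from the plate mean, either direction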;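 further: B-score of the F/F0 ratio slope over 7 to 12 s after thallium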
p97 inhibitor: inhibitors of human p97 ATPase, primary screen, biochemical | recombinant p97 ATPase, Kinase-Glo ATP luminescence, 3 h | inhibition, % at 8 µM | actives 0.42% (n = 220,000) | AID 1481, 2009; in the data active means inhibition above about 15%;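 further: 0% = DMSO vehicle and 100% = wells lacking enzyme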
Target sequence (P55072 whole entry, looked up): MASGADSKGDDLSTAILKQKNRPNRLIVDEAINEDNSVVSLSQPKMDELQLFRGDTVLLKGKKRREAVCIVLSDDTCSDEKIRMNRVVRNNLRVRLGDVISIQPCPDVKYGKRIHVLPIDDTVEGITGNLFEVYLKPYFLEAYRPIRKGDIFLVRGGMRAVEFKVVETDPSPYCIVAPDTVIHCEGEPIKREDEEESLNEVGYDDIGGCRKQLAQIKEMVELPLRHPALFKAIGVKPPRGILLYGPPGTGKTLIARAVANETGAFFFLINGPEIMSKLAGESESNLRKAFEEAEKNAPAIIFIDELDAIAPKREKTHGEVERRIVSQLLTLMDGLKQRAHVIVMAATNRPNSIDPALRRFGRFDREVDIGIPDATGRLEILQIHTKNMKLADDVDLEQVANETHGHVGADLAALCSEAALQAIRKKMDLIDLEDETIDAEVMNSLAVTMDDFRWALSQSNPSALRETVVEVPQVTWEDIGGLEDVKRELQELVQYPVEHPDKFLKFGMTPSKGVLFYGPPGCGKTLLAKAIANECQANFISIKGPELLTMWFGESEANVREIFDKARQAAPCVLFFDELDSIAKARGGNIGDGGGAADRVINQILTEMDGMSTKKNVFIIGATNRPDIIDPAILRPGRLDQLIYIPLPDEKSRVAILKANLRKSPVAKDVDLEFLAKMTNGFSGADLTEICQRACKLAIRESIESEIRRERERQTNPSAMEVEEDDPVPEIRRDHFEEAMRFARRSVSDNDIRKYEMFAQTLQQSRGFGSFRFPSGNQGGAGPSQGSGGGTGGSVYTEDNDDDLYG
KCC2 mod: KCC2 cotransporter modulators, thallium flux, primary screen, cell-based, HEK293 KCC2, FluoZin-2 fluorescence, MLSMR | Solute carrier family 12 member 5 (Homo sapiens), Q9H2X9 | KCC2 cells, thallium flux FluoZin-2 fluorescence | B-score of Tl+ flux slope (higher = more flux/activation; lower = inhibition) at 10 µM | actives 2.2% (n = 190,000) | AID 1456, 2008;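 active means thallium flux slope and its plate-corrected score both differing from the plate sample mean at a set confidence after two filtering rounds, in either direction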;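 further: slope of fluorescence scaled to starting intensity during 10 to 20 s after thallium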
KCC2 secondary: KCC2 modulators in sodium-free buffer, confirmation, cell-based, HEK293 KCC2, thallium flux, secondary assay. shares compounds with KCC2 mod. FluoZin2 fluorescence; hits give high values. normalised thallium flux (F/F0 slope) at 10 µM. actives 15% (n = 3,700). AID 1713, 2009;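 active means thallium flux slope above the same plate's solvent-only control mean plus 3 SD; inconclusive means the two replicate wells disagree; inactive means no significant difference from solvent-only control wells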
KCC2 bumet counter: thallium flux persisting under bumetanide in KCC2 cells, confirmation, counter-screen for KCC2 modulator project, cell-based, HEK293 KCC2, FluoZin2, secondary assay 3 | shares compounds with KCC2 mod | normalized thallium flux at 10 µM | AID 1714, 2009 | HEK293-KCC2 + bumetanide/ouabain; hits give high values | actives 49% (n = 3,700);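 active means thallium entry rate above the same plate's blocked-transporter control wells by more than 3 SD; inconclusive means the two repeat wells disagree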;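 further: raw slope of fluorescence over initial fluorescence between 10 and 20 s after thallium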
KCC2 secondary2: KCC2 modulators without ouabain present, confirmation, cell-based, HEK293 KCC2, thallium flux, FluoZin2, secondary assay 2; thallium flux FluoZin2 fluorescence; actives lie on both sides; F/F0 rise rate, 10–20 s post-thallium; normalized thallium flux at 10 µM; actives 23% (n = 3,700); AID 1715, 2009; shares compounds with KCC2 mod;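 active means thallium flux slope more than 3 SD above or below the plate's solvent-only control mean, mostly below; inconclusive means the two repeat wells disagreed; inactive means no significant shift from solvent-only controls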;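 further: raw slope with 0.1% DMSO as baseline and bumetanide as block control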
HEK293 Tl flux: thallium flux modulation in parental HEK cells, confirmation, counter-screen for KCC2 modulator project, cell-based, counterscreen 1 | shares compounds with KCC2 mod | HEK293 parental cells, thallium flux FluoZin2, ouabain; baseline-ratio fluorescence slope, 10–20 s after thallium | thallium flux rate (normalised fluorescence) at 10 µM | actives 46% (n = 3,700);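 active means thallium flux rate significantly above the same plate's solvent-only control wells, beyond their mean plus 3 SD; inconclusive means the two replicate wells gave conflicting results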
KCC2 ouabain: KCC2 inhibitors and activators, ouabain retest, confirmation, HEK-KCC2 cells; shares compounds with KCC2 mod; HEK293-KCC2, thallium flux FluoZin2 fluorescence; bidirectional: low = inhibitor, high = activator; raw Tl+ flux slope (below DMSO = inhibition, above = activation) at 10 µM; actives 48% (n = 3,700);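 active means thallium flux slope beyond 3 SD from same-plate DMSO control mean in most replicates, usually higher, sometimes lower; inconclusive means repeat tests gave conflicting results; inactive means no significant difference from controls in most replicates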;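 further: slope of initial-normalized fluorescence between seconds 10 and 20 after thallium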
HEK293 Tl flux2: native HEK Tl+ uptake effects, second counter-screen – HEK cells, counterscreen 2, counter-screen for KCC2 modulator project, confirmation; shares compounds with KCC2 mod; HEK293 parental, thallium flux FluoZin-2 fluorescence slope; thallium flux slope at 10 µM; actives 33% (n = 3,700); AID 1718, 2009;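 active means thallium flux slope above the same plate's solvent-control mean plus 3 SD in both duplicate wells; inconclusive means duplicate wells that disagreed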;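 further: run without ouabain in cells lacking the KCC2 cotransporter; slope of fluorescence scaled to its starting value between 10 and 20 s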
* hit, by the source's call; ? = inconclusive; / = not tested or not shown. The list is not random: actives were taken first. Their share in the collection is about 3.4%.

SMILES | MDM2 E3 inh | DTT redox prof | PKD1 kinase inh | ROMK mod | p97 inhibitor | KCC2 mod | KCC2 secondary | KCC2 bumet counter | KCC2 secondary2 | HEK293 Tl flux | KCC2 ouabain | HEK293 Tl flux2
O=c1cc(Cn2ccnc2)c2cc3c(cc2o1)CCC3 | 5 | -1 | 7 | -0.58 | 3 | / | / | / | / | / | / | /
CCc1ccccc1NC(=O)c1ccccc1Sc1ccc([N+](=O)[O-])cc1Cl | -9 | 0 | -8 | / | -3 | 1.1 | / | / | / | / | / | /
Cc1cccc(C(=O)Nc2cccc(C(=O)N3CCOCC3)c2)c1 | -14 | 0 | -1 | -1 | -3 | 4.3* | 0.017 | 0.0047 | 0.032 | 0.0078 | 0.018 | 0.01
CC(=O)c1cccc(NC(=O)Nc2ccc(C(=O)N3CCCC3)cc2)c1 | -9 | 2 | -1 | / | -5 | 7.4* | ? | 0.0038 | 0.027 | 0.0064 | 0.016 | 0.0094
O=C(c1ccc2ncsc2c1)N1CCN(c2ccccc2Cl)CC1 | 1 | 0 | 1 | / | -1 | -0.44 | / | / | / | / | / | /
O=C(c1ccc(COc2ccc(Cl)cc2)o1)N1CCN(Cc2ccc3c(c2)OCO3)CC1 | -5 | 1 | -10 | / | -14 | / | / | / | / | / | / | /
O=C(CSc1nnnn1Cc1ccccc1)c1ccc(F)cc1 | / | / | / | / | -4 | -0.82 | / | / | / | / | / | /
CC1=CN2C(=N)/C(=C/c3ccc(Sc4ccc(Cl)cc4)o3)C(=O)N=C2S1 | -14 | 0 | -8 | / | -7 | 9.2* | 0.0099 | 0.014* | 0.033 | 0.013* | 0.024 | 0.011
Cc1ccc(OCC(=O)Nc2ccc(N3CCN(S(C)(=O)=O)CC3)cc2)cc1 | -6 | 0 | -4 | -0.24 | 0 | 0.32 | / | / | / | / | / | /
O=S1(=O)N=C(Oc2cccc3ccccc23)c2ccccc21 | -4 | 3 | 1 | 0.026 | 2 | 0.57 | / | / | / | / | / | /
C/C(=N\NC(=O)c1ccncc1)c1cc2ccccc2o1 | -6 | -2 | 7 | 0.47 | 4 | 11* | ? | 0.024* | 0.034 | 0.028* | 0.032* | ?
CCOc1ccc(NC(=S)NC(=O)c2c(Cl)c(C)nn2C)c([N+](=O)[O-])c1 | 0 | -1 | -10 | 0.35 | 3 | 9.4* | 0.011 | 0.017* | 0.034 | ? | ? | 0.012
CCCSc1nc2c(c(=O)[nH]c(=O)n2C)n1C | -10 | -1 | 8 | / | 2 | 11* | 0.016 | 0.0048 | 0.027 | 0.0076 | 0.017 | 0.01
O=C(COc1ccc2ccccc2c1)Nc1ccncc1 | -4 | 0 | 0 | -1.4 | -2 | -2.8 | / | / | / | / | / | /
CCOc1ccccc1NS(=O)(=O)c1cccc2nsnc12 | -10 | 0 | 2 | -0.41 | -4 | 2.9 | / | / | / | / | / | /
Cc1ccc(/C=N/n2c(-c3cccc(Cl)c3)n[nH]c2=S)o1 | -7 | / | / | / | 8 | 45* | 0.0066 | 0.046* | 0.032 | 0.029* | 0.04* | 0.02*
Cc1ccc(-c2n[nH]c(=S)n2C)cc1 | -13 | 0 | -14 | 1.6 | 4 | / | / | / | / | / | / | /
COc1ccccc1NC(=O)c1sc2nc(-c3ccco3)ccc2c1N | -15 | 0 | 1 | -0.86 | 2 | / | / | / | / | / | / | /
CCOC(=O)C1C(=O)CC(C)(O)C(C(=O)OCC)C1c1ccc(OCC)cc1 (centres undefined) | 7 | 1 | -5 | / | 3 | -1.3 | / | / | / | / | / | /
O=c1[nH]c2ccc(S(=O)(=O)N3CCN(c4ccccc4F)CC3)cc2s1 | -1 | -2 | 8 | / | 0 | -4.8* | 0.0069 | 0.005 | 0.024* | 0.0068 | 0.013* | 0.0099
CCOc1ccccc1N(CC(=O)NC1CCCCC1)C(=O)c1nsc(Cl)c1Cl | -9 | 0 | -1 | -2 | 3 | -1.2 | / | / | / | / | / | /
Cc1ccc(S(=O)(=O)N2CCCCC2)cc1NC(=S)NC(=O)c1ccco1 | -7 | / | / | / | 4 | 22* | 0.0077 | 0.016* | 0.028 | 0.013* | ? | ?
Cc1ccc(N=Nc2ccc(O)c3ncccc23)cc1C | -3 | 0 | -6 | / | -2 | 8.2* | 0.0078 | 0.0077* | 0.032 | 0.014* | 0.023 | ?
Cn1c(SCC(=O)Nc2cc(S(=O)(=O)N3CCOCC3)ccc2N2CCOCC2)nnc1-c1ccncc1 | -1 | 0 | -4 | -0.7 | 1 | -0.021 | / | / | / | / | / | /
CCOC(=O)c1[nH]c(C=O)c(C(=O)OCC)c1C | -2 | -1 | 2 | / | 4 | 26* | 0.0059 | 0.051* | 0.04* | 0.029* | 0.044* | 0.031*
Cc1cc(NC(=O)CSc2ccc(-c3ccc(F)cc3)nn2)no1 | -18 | 0 | 3 | / | 2 | -5.2* | 0.0065 | 0.005 | 0.025* | 0.0071 | ? | 0.01
COc1ccccc1Oc1nc2c(c(=O)n(Cc3ccccc3F)c(=O)n2C)n1C | -11 | 2 | -4 | / | -3 | 6.1 | / | / | / | / | / | /
